Screening results (PubChem)
Hits are enriched below; roughly 3% of the tested compounds scored in any of these assays.
SENP8 block-1 – SENP8 protease inhibition; Q96LD8; purified SENP8, Z-RLRGG-aminoluciferin cleavage, luminescence; inhibition, % at 10 µM; 1.2% of 330,000 active; in the data active = inhibition above about 50%
SENP7 inh – inhibitors of human SENP7 protease | Q9BQF6 | recombinant SENP7, Z-RLRGG-aminoluciferin luminescence, 40 min | inhibition, % at 5 µM | 1.5% of 330,000 active;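 active = inhibition above about 50% at the single test dose, limit read from the data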
SENP6 inh – blocks the human protease SENP6. Q9GZR1. Recombinant SENP6 catalytic domain, aminoluciferin luminescence. 1.8% of 330,000 active. inhibition, % at 10 µM;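 active = inhibition above about 50% at the single tested dose, limit read from the data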
Target sequence (Q9GZR1 628-1112 limits assumed): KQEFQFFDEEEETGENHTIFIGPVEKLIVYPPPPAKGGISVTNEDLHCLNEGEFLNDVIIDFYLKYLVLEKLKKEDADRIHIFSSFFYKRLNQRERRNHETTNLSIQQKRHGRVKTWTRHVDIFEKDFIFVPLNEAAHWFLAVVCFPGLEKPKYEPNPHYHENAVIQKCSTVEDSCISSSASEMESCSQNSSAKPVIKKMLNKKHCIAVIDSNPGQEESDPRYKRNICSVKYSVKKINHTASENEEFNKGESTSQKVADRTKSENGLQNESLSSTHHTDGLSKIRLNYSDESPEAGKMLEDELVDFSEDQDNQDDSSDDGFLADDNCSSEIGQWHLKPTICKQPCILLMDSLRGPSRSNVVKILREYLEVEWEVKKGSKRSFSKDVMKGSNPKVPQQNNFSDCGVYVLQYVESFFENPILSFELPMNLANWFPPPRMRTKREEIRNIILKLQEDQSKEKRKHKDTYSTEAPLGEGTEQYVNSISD
UBC13 inh – human UBC13 polyubiquitination inhibition; P61088; UBC13 polyubiquitin chain formation, TR-FRET; inhibition, % at 20 µM; 0.47% of 330,000 active; AID 485273; in the data active = inhibition above about 45%, passing the limit was not always enough
Target sequence (P61088 whole entry, looked up): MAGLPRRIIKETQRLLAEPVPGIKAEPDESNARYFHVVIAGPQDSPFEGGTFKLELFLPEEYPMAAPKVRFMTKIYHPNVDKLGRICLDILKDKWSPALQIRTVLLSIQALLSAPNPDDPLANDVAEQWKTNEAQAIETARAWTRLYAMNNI
Apaf-1 inh – human Apaf-1 inhibition; O14727; reconstituted apoptosome caspase-3 activity, DEVD-Rh110 fluorescence; inhibition, % at 20 µM; 0.71% of 330,000 active; AID 489030; active = inhibition of at least 40% at 20 µM
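System: reconstituted apoptosome with Apaf-1, cytochrome c, caspase-9, procaspase-3, dATP; Signal: Rh110 fluorescence intensity; Schedule: 30 min compound preincubation, 50 min activation, room temperature; Reagent: cytochrome c trigger plus (Z-DEVD)2-Rh110 caspase-3 substrate.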
SENP8 block-2 – SENP8 (human) protease inhibition; Q96LD8; recombinant SENP8, Nedd8 substrate fluorescence; inhibition, % at 20 µM; 0.64% of 360,000 active; AID 602440; in the data active = inhibition mostly above about 40%, no sharp cut-off; inactive = mostly below about 27%
SENP8 confirm – human SENP8 inhibition, confirmed; Recombinant SENP8, Z-RLRGG-aminoluciferin luminescence, 60 min; 40% of 6,200 active; inhibition, % at 12.5 µM; shares compounds with SENP7 inh;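 active = mean inhibition across replicates above about 50%, limit read from the data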
SENP6 conf – human SENP6 inhibition, confirmed; shares compounds with SENP7 inh; recombinant SENP6, Z-RLRGG-aminoluciferin luminescence; inhibition, % at 12.5 µM; 58% of 6,200 active; AID 488915
SENP7 confirm – human SENP7 inhibition, confirmed; shares compounds with SENP7 inh; recombinant SENP7, Z-RLRGG-aminoluciferin luminescence, 40 min; inhibition, % at 12.5 µM; 69% of 6,200 active
Casp3 SENP sel – inhibits human caspase-3 in SENP selectivity test | 60% of 6,200 active | inhibition, % at 12.5 µM | purified caspase-3, Z-DEVD-aminoluciferin luminescence, 60 min | shares compounds with SENP7 inh | AID 488918;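 active = mean inhibition above about 50%, limit read from the data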
SENP luc ctr – counter-screen for SENP inhibitors: luminescence interference; Pre-incubated SENP8/Z-RLRGG-aminoluciferin, luciferase luminescence interference; 39% of 6,200 active; inhibition, % at 12.5 µM; shares compounds with SENP7 inh;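 active = mean inhibition above about 50% when retested at one dose, limit read from the data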
Numbers stand for hits; i = inactive; nt = not tested or not shown.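 The calls were made as follows, unless noted: active = mean inhibition above about 50% in the one-dose retest (limit read from the data); inactive = the rest.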

SMILES	SENP8 block-1	SENP7 inh	SENP6 inh	UBC13 inh	Apaf-1 inh	SENP8 block-2	SENP8 confirm	SENP6 conf	SENP7 confirm	Casp3 SENP sel	SENP luc ctr
Cc1ccc(-c2nc(N/N=C/c3ccncc3)c3ccccc3n2)cc1	88.9	88.9	88.2	i	i	i	i	i	i	i	i
COc1ccc2cc(C(=O)Nc3ccccc3)sc(=O)c2c1OC	i	i	i	i	i	i	nt	nt	nt	nt	nt
O=C(NCc1cccs1)C1CCCN1C(=O)Nc1cccc(F)c1 (centres undefined)	i	i	i	i	i	i	nt	nt	nt	nt	nt
O=C(CS(=O)(=O)c1cn(CC(=O)N2CCOCC2)c2ccccc12)Nc1ccccc1F	i	i	i	i	i	i	nt	nt	nt	nt	nt
CC(=Nc1ccc(O)cc1)c1sc2ccccc2c1O	75	79	89	i	i	i	80	80	96	68	81
Clc1ccc2nc(-c3ccc(Br)s3)cn2c1	63.3	i	80.0	i	i	i	i	68.8	86.5	i	i
Cc1noc(C)c1CSCC(=O)Nc1nc2ccccc2s1	i	i	i	i	i	i	nt	nt	nt	nt	nt
CN(C)CCCN(C(=O)c1ccc(S(=O)(=O)N(C)C2CCCCC2)cc1)c1nc2ccc(F)cc2s1	i	i	i	i	i	i	nt	nt	nt	nt	nt
O=C(Nc1ccccc1Cl)c1cc2ccccc2o/c1=N\O	i	81	56	i	i	i	i	i	81	56	i
CN(C)c1ccc(/C=N\NC(=O)c2csnn2)cc1	i	i	i	i	i	i	nt	nt	nt	nt	nt
Cc1[nH]n(-c2ccccc2)c(=O)c1-c1ccccc1	i	i	i	i	i	i	nt	nt	nt	nt	nt
Cc1cc(C)n(-c2ccc(C(=O)Nc3sccc3C(N)=O)cc2)n1	i	63.3	74.8	i	i	i	63.8	64.5	82.0	58.0	i
Cc1ccc(C(NC(N)=O)c2ccccc2C)cc1 (centres undefined)	i	i	i	i	i	i	nt	nt	nt	nt	nt
CC1=NOC(=O)/C1=C\c1ccc(-c2ccc(Br)cc2C(=O)O)o1	i	i	i	i	i	i	nt	nt	nt	nt	nt
O=C(c1cc(C2CCCCN2S(=O)(=O)c2cccs2)on1)N1CCOCC1 (centres undefined)	nt	nt	nt	nt	nt	i	nt	nt	nt	nt	nt
COc1ccc(Cn2c(C3CC3)nc3ccc(NC(C)=O)cc3c2=O)cc1	i	67	73	i	i	i	70	68	90	73	i
CC(C)C1Oc2ccccc2N(CC(=O)NC2CCCCC2)C1=O (centres undefined)	i	i	i	i	i	i	nt	nt	nt	nt	nt
Cc1ccc(/C=N/Nc2nnc(Cl)c3ccccc23)cc1	85.8	95.2	92.8	i	i	i	i	i	i	i	i
C(=N\Nc1ncnc2ccccc12)/c1ccccc1	i	66.2	i	i	i	i	61.6	58.8	85.3	69.1	68.1
CC(C)(C)c1ccc(OCc2nc(-c3ccccn3)no2)c(Br)c1	i	i	58.7	i	i	i	i	57.3	74.4	i	i
O=Cc1ccccc1OCc1ccc2c(c1)OCO2	91	92	97	i	i	i	96	97	101	95	90
CC(C)n1c(NCc2ccc(Cl)cc2)nc2ccccc21	i	i	i	i	i	i	nt	nt	nt	nt	nt
COc1ncnc2sc(-c3ccccc3)cc12	97	99	93	i	i	i	96	95	100	95	92
CCOCCCNc1nc2c(-c3ccccc3)nnn2c2ccccc12	i	i	i	i	i	i	nt	nt	nt	nt	nt
COc1ccccc1NS(=O)(=O)c1cccc(C(=O)NCC(c2cccs2)N(C)C)c1 (centres undefined)	nt	nt	nt	nt	nt	i	nt	nt	nt	nt	nt
SMILES	SENP8 block-1	SENP7 inh	SENP6 inh	UBC13 inh	Apaf-1 inh	SENP8 block-2	SENP8 confirm	SENP6 conf	SENP7 confirm	Casp3 SENP sel	SENP luc ctr
Cc1nc(-c2coc3cc(O)c(C)cc3c2=O)cs1	93.9	97.8	93.4	i	i	i	84.5	98.0	101.5	95.5	i
COc1ccc(N=Cc2sc(O)c3ccccc23)cc1	79	70	62	i	i	i	93	92	100	73	81
CCOC(=O)COc1ccc2c(=O)c(-c3ccccc3)coc2c1	i	i	i	i	i	i	nt	nt	nt	nt	nt
O=C(C1CCC(=O)N(C2CCCC2)C1)N1CCN(c2ccccc2Cl)CC1 (centres undefined)	i	i	i	i	i	i	nt	nt	nt	nt	nt
Cc1ccnc2c1ccc1cccnc12	i	i	i	i	i	i	nt	nt	nt	nt	nt
C/C(=N\NC(=O)C1COc2ccccc2O1)c1cccs1 (centres undefined)	i	i	i	i	i	i	nt	nt	nt	nt	nt
CCN(CC)C(=N)/C(C#N)=N/Nc1ccccc1	i	i	i	i	i	i	nt	nt	nt	nt	nt
CCn1nc(C(=O)NCC2COc3ccccc3O2)c2ccccc2c1=O (centres undefined)	i	i	i	i	i	i	nt	nt	nt	nt	nt
CCOC(=O)c1cc(-c2cc3ccccc3o2)n[nH]1	i	54	72	i	i	i	63	61	81	i	i
Oc1ccc(/C=C/c2ccc3cccc(O)c3n2)cc1Br	92	88	97	i	i	i	98	98	102	84	94
CCOc1ccc(C(=O)Nc2cccc(C(=O)O)c2C)cc1Cl	93	98	100	i	i	i	97	98	102	80	97
Cc1c(C(=O)Nc2ccc(OCc3ccccc3)cc2)cccc1[N+](=O)[O-]	i	i	i	i	i	i	nt	nt	nt	nt	nt
O=C(NNC(=S)Nc1ccccc1Cl)c1ccccc1	55.8	91.4	64.6	i	i	i	i	i	i	i	i
CCCCN(C)C(=O)c1cc2cc3ccc(OC)cc3nc2o1	65	76	80	i	i	i	72	71	92	85	i
N#Cc1c(C(F)(F)F)cc(=O)n2c1[nH]c1ccccc12	71	i	83	i	i	i	i	75	91	79	76
CC(=Nc1cccc(C)c1)c1sc2ccccc2c1O	i	i	63	i	i	i	73	74	88	i	i
CCOC(=O)CNC(=O)CSc1nnc(NC(=O)c2ccc3c(c2)OCO3)s1	53.9	78.5	54.5	i	i	i	i	i	i	i	i
c1ccc(Cn2c(-c3ccco3)nc3nc4ccccc4nc32)cc1	75.5	52.3	89.3	i	i	i	i	82.0	96.1	82.5	i
O=C(Nc1sc(-c2ccccc2)cc1C(=O)O)c1ccccc1	66	i	84	i	i	i	i	74	74	i	60
COC(=O)c1cccc(NS(=O)(=O)c2cccs2)c1C	nt	nt	nt	nt	nt	i	nt	nt	nt	nt	nt
Cc1ccccc1-c1csc(C(C)(O)c2cccnc2)n1 (centres undefined)	nt	nt	nt	nt	nt	i	nt	nt	nt	nt	nt
